Compound activity deposited in PubChem BioAssay by Broad Institute.
An excerpt weighted towards active compounds, which were near 0.61% of everything screened.
CFTR F508del cor = F508del CFTR correction, initial screen, CFBE line, single point; CFBE cells, YFP halide quenching; stimulated with forskolin plus potentiator P3; % fluorescence drop versus neutral controls; activity (quench increase), % at 7.58 µM; 350,000 compounds, 0.36% hits;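 active = mean added fluorescence quench of at least 8% versus neutral control, with both replicates also reaching 8%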;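 also: cells transiently co-express mutant CFTR-F508del with the halide-sensitive YFP; corrector assay measuring rescue of mutant channel to the surface after 24 h compound exposure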
E-selectin induc = E-selectin induction in HUVECs, primary screen, imaging, HUVEC, immunofluorescence imaging, single point; P16581; normalized: neutral wells 0, TNF-alpha wells 100; activation, % at 7.58 µM; 260,000 compounds, 0.37% hits;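 active = mean E-selectin-positive cell signal at least 10% of the positive control, reached in at least 60% of replicates, without over 20% cell loss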
Target sequence (P16581 whole entry, looked up): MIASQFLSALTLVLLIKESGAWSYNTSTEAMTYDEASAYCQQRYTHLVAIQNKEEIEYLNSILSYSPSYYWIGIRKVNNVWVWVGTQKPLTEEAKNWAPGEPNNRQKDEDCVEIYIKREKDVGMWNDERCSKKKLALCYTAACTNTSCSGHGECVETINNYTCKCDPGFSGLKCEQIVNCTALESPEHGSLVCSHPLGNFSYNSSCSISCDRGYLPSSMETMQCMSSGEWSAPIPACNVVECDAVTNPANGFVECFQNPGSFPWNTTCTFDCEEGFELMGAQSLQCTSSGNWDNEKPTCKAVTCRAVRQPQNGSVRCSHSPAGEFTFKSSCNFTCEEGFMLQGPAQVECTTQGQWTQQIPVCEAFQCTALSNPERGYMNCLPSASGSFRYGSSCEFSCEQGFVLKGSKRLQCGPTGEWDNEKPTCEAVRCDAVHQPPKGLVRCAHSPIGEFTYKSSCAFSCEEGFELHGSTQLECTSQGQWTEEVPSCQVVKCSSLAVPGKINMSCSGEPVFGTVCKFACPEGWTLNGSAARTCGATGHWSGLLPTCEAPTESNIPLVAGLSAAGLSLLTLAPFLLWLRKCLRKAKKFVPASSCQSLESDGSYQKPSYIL
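Material: HUVEC primary endothelial cells; Amount: 3,000 cells per well; Dosing: single concentration; Medium: EGM-2 growth medium on 0.1% gelatin-coated wells; Read-out basis: percent E-selectin-positive cells; Signal: immunofluorescence imaging; Control set: TNF-alpha, DMSO.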
XiGFP reactiv = activators of inactive X chromosome reactivation, primary screen, imaging, XiGFP fibroblasts, GFP high-content imaging, set 2. activation, % at 7.58 µM. XiGFP mouse fibroblasts, % GFP-positive cells imaging, 3 d; cells co-treated with 5-aza-dC sensitizer; scaled so ellipticine positive control = 100%. 360,000 compounds, 0.055% hits;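 active = mean normalized replicate activation at least 10% and every replicate at or above 10%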;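 also: 0% = median of on-plate neutral control wells and 100% = ellipticine 6 µM median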
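Schedule: 3 d treatment, 15 min room-temperature fixation; system: 68-5-11 XiGFP fibroblast line; buffer or medium: DMEM plus 5-aza-dC sensitizer; control set: ellipticine 6 µM positive control; compound: one concentration, pinned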
An asterisk follows results filed as active; nt = no result given.

SMILES | CFTR F508del cor | E-selectin induc | XiGFP reactiv
C[C@@H]1CN([C@H](C)CO)C(=O)c2cc(NS(=O)(=O)c3ccc(F)cc3)ccc2O[C@H]1CN(C)S(=O)(=O)c1ccc(Cl)cc1 | 3.3 | -0.3 | -1.2
Cc1nn2cc(-c3cccc(Cl)c3)cnc2c1Cl | 0.6 | 2.1 | 0.0
COc1c(C(=O)Nc2ccc(Br)cn2)ccc2ccccc12 | 3.5 | -0.2 | 0.0
O=C(C(Cc1ccccc1)n1cccc1)N1CCCCCC1 (centres undefined) | 0.6 | 3.2 | 0.0
C[C@@H]1CN([C@@H](C)CO)C(=O)c2cc(NC(=O)CCCCCC(=O)Nc3ccccc3N)ccc2O[C@H]1CN(C)C(=O)Nc1ccc2c(c1)OCO2 | -4.9 | 104.7* | 0.0
CC(C)[C@H](CO)NC(=O)[C@H]1O[C@@H](n2ccc(N)nc2=O)[C@H](O)[C@@H]1O | -3.0 | 0.7 | nt
Cc1cc(C)nc(NC(N)=NC(C)c2ccccc2)n1 (centres undefined) | 1.2 | 185.3* | 0.0
Cc1ccc(NC(=O)COc2ccc(Br)cc2CO)cc1S(=O)(=O)N1CCOCC1 | 8.6* | nt | 0.1
C[C@H]1CN([C@@H](C)CO)S(=O)(=O)c2ccc(C#Cc3cccc(F)c3)cc2O[C@H]1CN(C)C(=O)NC1CCCCC1 | 11.6* | 6.2 | 0.0
C[C@@H]1CN([C@@H](C)CO)C(=O)c2cccc(NC(=O)c3ccc(-c4nccs4)cc3)c2O[C@@H]1CN(C)C(=O)NC1CCCCC1 | -1.8 | 4.0 | -0.7
C[C@@H]1CN([C@H](C)CO)C(=O)c2cccc(NC(=O)c3ccc(-c4nccs4)cc3)c2O[C@H]1CN(C)Cc1ccc(Oc2ccccc2)cc1 | 2.7 | 74.6* | -1.0
CC=Cc1ccc2n(c1=O)C[C@@H]1[C@@H](CO)[C@H](C(=O)NCc3ccncc3)N(Cc3cncnc3)[C@H]21 (mixture of isomers) | 1.4 | -0.2 | 0.2
C[C@@H]1CN([C@@H](C)CO)C(=O)c2cc(NC(=O)Nc3ccc(C(F)(F)F)cc3)ccc2O[C@H]1CN(C)S(=O)(=O)c1ccccc1 | -1.5 | 78.5* | -0.1
CN(C)c1ccc(C(=O)NCc2ccc3c(c2)OCO3)cc1 | nt | nt | -0.1
COc1ccc(N(C(=O)c2ccncc2)S(=O)(=O)c2ccc3c4c(cccc24)C(=O)N3C)cc1 | nt | nt | 0.0
FC(F)(F)c1ccc2c(c1)NCC1CCCN21 (centres undefined) | 1.0 | 5.3 | 0.3
C[C@@H]1CN([C@H](C)CO)C(=O)c2cc(N(C)C)ccc2O[C@@H](C)CCCCO[C@H]1CN(C)S(=O)(=O)c1cn(C)cn1 | 1.5 | 0.0 | 0.2
Oc1cc2c(cc1O)[C@@H](c1ccccc1)CNCC2 | 0.0 | 0.8 | 0.0
Cc1noc(C)c1NC(=O)Nc1ccc2c(c1)C(=O)N([C@H](C)CO)C[C@H](C)[C@H](CN(C)CC1CC1)OCCCC[C@@H](C)O2 | -1.1 | 0.0 | 0.5
COc1cc(NC(=S)NCc2cccnc2)cc(OC)c1OC | nt | 27.2* | 0.0
O=C(O)CCC(NC(=O)c1ccc(Cl)cc1)C(=O)O (centres undefined) | 2.3 | nt | 0.0
Cc1ccc(C(=O)Nc2nc(-c3ccccn3)cs2)cc1S(=O)(=O)N1CCOCC1 | 3.1 | nt | 0.7
COc1cc(CC(=O)OCC(=O)Nc2ccccc2C#N)cc(OC)c1OC | -1.5 | 7.4 | -0.1
Cc1oc(-c2cccs2)nc1CS(=O)CC(=O)NCCCN1CC(C)CC(C)C1 (centres undefined) | 0.0 | nt | 0.0
COc1ccccc1CCNC(=O)/C(=C/c1cccnc1)NC(=O)c1ccccc1 | 4.1 | 52.1* | 0.0
SMILES | CFTR F508del cor | E-selectin induc | XiGFP reactiv
COc1cccc2c1OCC(C(=O)O)C2 (centres undefined) | -0.9 | nt | 0.0
C[C@@H]1CCCCO[C@H](CN(C)C(=O)Nc2cccc3ccccc23)[C@@H](C)CN([C@H](C)CO)C(=O)c2cc(NC(=O)NC3CCCCC3)ccc2O1 | 0.4 | nt | 0.1
O=C(c1ccncc1)N1CC2(C1)[C@H](c1ccccc1)[C@H](CO)N2C(=O)c1ccncc1 | -1.4 | -0.2 | 0.3
O=S(=O)(N[C@@H]1CC[C@H](CCn2cc(-c3cccnc3)nn2)O[C@@H]1CO)c1ccccc1 | -2.2 | 0.7 | -0.2
C[C@@H]1CN([C@H](C)CO)C(=O)c2cc(NC(=O)CCCCCC(=O)Nc3ccccc3N)ccc2O[C@H]1CN(C)C(=O)Nc1ccc2c(c1)OCO2 | 1.2 | 27.9* | -0.1
CNC(=S)N1N=C(c2ccc(C)cc2)CC1c1cc(OC)ccc1OC (centres undefined) | 2.3 | 0.4 | 0.1
C[C@@H]1CN([C@H](C)CO)S(=O)(=O)c2ccc(C#Cc3cccc(F)c3)cc2O[C@@H]1CN(C)C(=O)NC1CCCCC1 | 10.4* | 0.1 | -0.9
Cc1cc(C)nc(NC(N)=NCCc2ccccc2)n1 | 2.7 | -0.1 | 0.0
FC(F)(F)c1ccc2c(c1)N1CCCC1CN2 (centres undefined) | 0.4 | 57.5* | 0.1
C[C@@H]1CCCCO[C@H](CN(C)S(C)(=O)=O)[C@H](C)CN([C@@H](C)CO)C(=O)c2cc(NC(=O)CCCN(C)C)ccc2O1 | -1.3 | 0.2 | -0.9
Cn1cccc1C(=O)OCC(=O)NCc1ccc2c(c1)OCO2 | 37.2* | nt | 0.3
O=C(C(Cc1ccccc1)n1cccc1)N1CCCCC1 (centres undefined) | 10.2* | 0.4 | 0.1
CCN[C@H]1CN(CCCOC)S(=O)(=O)c2sc(S(N)(=O)=O)cc21 | 10.0* | 2.4 | 0.1
C/C=C/c1ccc([C@@H]2[C@H](CO)N3CCCCN(S(=O)(=O)c4ccccc4)C[C@@H]23)cc1 | 31.4* | -0.2 | 0.0
COc1cccc(Cn2nc3c4cc(F)ccc4n(Cc4ccc(F)cc4)cc-3c2=O)c1 | 2.6 | 0.0 | 0.4
CCCN1C[C@@H](C)[C@H](OC)CN(C)C(=O)c2cc(NC(=O)Nc3ccccc3F)ccc2OC[C@@H]1C | -0.8 | -0.3 | 0.2
Oc1c(N=Nc2ccccc2)sc2ccccc12 | -4.2 | 0.1 | 0.0
COc1ccc(C)cc1NC(=O)COC(=O)C1COc2ccccc2O1 (centres undefined) | -1.4 | nt | 0.3
CO[C@H]1CN(C)C(=O)c2ccc(NC(=O)c3ccc(F)cc3)cc2OC[C@@H](C)N(C)C[C@H]1C | 0.2 | 0.4 | -0.3
CC(=O)NNC(=O)c1[nH]c2ccc(Cl)cc2c1-c1ccccc1 | -0.8 | nt | 0.1
CC(C)(C)C(=O)Nc1ccc(S(=O)(=O)NC2=NCCCCC2)cc1 | 15.5* | -0.3 | 0.0
C/C=C/c1ccc2c(c1)[C@H]1[C@H](CCN1S(=O)(=O)c1ccccc1C)[C@@H](CO)N2 | 4.4 | 8.8 | 0.1
COc1ccc(/C=N/NC(=O)c2c(C)nc3ccc(Cl)cn23)cc1OC | 2.2 | 0.5 | 0.2
COc1ccc([C@H]2C[C@H](O)[C@@H](n3cc(-c4ccc(F)cc4)nn3)CN2Cc2cccs2)cc1 | 8.1* | -1.8 | 0.3
Nc1ccc(S(N)(=O)=O)cc1N | 1.7 | 0.7 | -0.1
Cc1ccc(S(=O)(=O)N(C)C[C@@H]2Oc3c(NC(=O)Nc4ccccc4)cccc3C(=O)N([C@@H](C)CO)C[C@H]2C)cc1 | -1.3 | nt | nt
CC(C(=O)O)N(C(=O)c1ccccc1)c1ccc(F)cc1 (centres undefined) | 10.0* | nt | 0.0
CCOC(=O)COc1ccc2c(C#N)c3ccccn3c2c1 | -2.3 | 0.5 | 0.3
C[C@H]1CN([C@@H](C)CO)S(=O)(=O)c2ccc(C#Cc3ccc(F)cc3)cc2O[C@H]1CN(C)C(=O)NC1CCCCC1 | 10.1* | -2.3 | 0.0
